Results on 33 compounds are retold here after ChEMBL document CHEMBL3865814, “Chemical Constituents Isolated from the Root Bark of Cudrania tricuspidata and Their Potential Neuroprotective Effects” (J Nat Prod, 2016).

Some results are limits rather than exact numbers.

Holding throughout (assay type): functional, cell-based
Assay [1] can be described thus: Neuroprotective activity in human SH-SY5Y cells assessed as reduction in oxygen glucose deprivation-induced cell death incubated for 16 hrs under hypoxic condition followed by incubation for 24 hrs under normoxic condition by MTT assay. The gist of the method:
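After 24 h plating (2 × 10^4/well, DMEM with 10% FBS and glucose), medium was switched to serum- and glucose-free RPMI and samples or vehicle added. Cells were held 16 h under 95% N2/5% CO2, then reoxygenated 24 h in RPMI with 10% FBS and glucose at 37 °C. Viability was by MTT at A540. EC50 is half-maximal protection, mean of triplicates.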
A general note: Formazan colour is commonly taken as a measure of viable cells.

Assay [2] is described as follows: Neuroprotective activity in human SH-SY5Y cells assessed as reduction in 6-OHDA-induced cell death measured after 24 hrs by MTT assay. The gist of the method: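 Cells were seeded at 2 × 10^4 per well and grown 24 h in DMEM with 10% heat-inactivated FBS at 37 °C under 5% CO2. They were then co-treated with graded sample concentrations and 100 μM 6-OHDA for 24 h. Viability was by MTT (0.5 mg/mL, 4 h, 37 °C), DMSO solubilization and A540. EC50 is half-maximal protection, mean of triplicate determinations.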

The nature of assay [3]: Neuroprotective activity in human SH-SY5Y cells assessed as reduction in 1-methyl-4-phenylpyridinium ion-induced cell death after 48 hrs by MTT assay. The gist of the method:
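SH-SY5Y cells in DMEM with 10% heat-inactivated FBS and 1% penicillin/streptomycin were seeded at 2 × 10^4 cells/well for 24 h, then exposed to 2 mM MPP+ for 48 h. MTT (0.5 mg/mL in PBS) was added for 4 h at 37 °C, formazan dissolved in DMSO and absorbance read at 540 nm. EC50 is the concentration giving half-maximal protection, mean of triplicates.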

The EC50 is the concentration needed to bring the measured effect to its halfway point. Take `C=C1CC[C@H](O)C(C)(C)[C@@H]1CC/C(C)=C/CC/C=C(\C)CC/C=C(\C)CCC=C(C)C`: the figures for the EC50 in assay [1], in assay [2] and in assay [3] were 6.5 µM, 7.2 µM and over 50 µM, respectively.

With `CC(C)=CCc1c(O)c(O)cc2c(=O)c3c4c(c(O)cc3oc12)C(C)(C)C(C)O4` (stereo not given), the values for the EC50 in assay [1] and in assay [3] were 34.9 µM and over 50 µM, respectively.

Take `CC1Oc2cc3oc4c5c(c(O)cc4c(=O)c3c(O)c2C1(C)C)OC(C)(C)C(O)C5` (stereo not given): the values for the EC50 in assay [1] and in assay [3] were 23.6 µM and over 50 µM, respectively.

Turning to `C=CC(C)(C)c1c(OC)cc(O)c2c(=O)c3c(CC(O)C(=C)C)c(O)c(O)cc3oc12` (stereo not given), the results for the EC50 in assay [1] and in assay [3] were 2.9 µM and over 50 µM, respectively.

Consider `CC(C)=CCc1c2c(c(O)c3c(=O)c4ccc(O)c(O)c4oc13)C(C)(C)C(C)O2` (stereo not given), for which the EC50 in assay [1] was 17.2 µM; in assay [3] it was over 50 µM.

For the compound `O=c1ccoc2cc(O)cc(O)c12`, the EC50 in assay [2] was 1.9 µM.

Regarding `CC1(C)CCc2cc(C3CC(=O)c4c(O)cc5c(c4O3)CCC(C)(C)O5)c(O)cc2O1` (stereo not given), in assay [2], the EC50 was 9.1 µM.

As for `C=C(C)C(=O)Cc1c(OC)c(O)cc2oc3c4c(cc(O)c3c(=O)c12)OC(CO)C4(C)C` (stereo not given), the figures for the EC50 in assay [1] and in assay [3] were 13.2 µM and over 50 µM, respectively.

Consider `CC1(C)C=Cc2c(c(O)cc3c(=O)c4c(O)c5c(cc4oc23)OC(CO)C5(C)C)O1` (stereo not given), for which the results for the EC50 in assay [1] and in assay [3] were 11.2 µM and over 50 µM, respectively.

On to `COCc1ccc(O)cc1`, for which the EC50 in assay [1] was 7.9 µM; in assay [3], over 50 µM.

For `CC1Oc2cc3oc4c5c(c(O)cc4c(=O)c3c(O)c2C1(C)C)OC(C(C)(C)O)C5` (stereo not given), the EC50 in assay [1] was 6 µM; in assay [3], over 50 µM.

Take `C=CC(C)(C)c1c(OC)cc(O)c2c(=O)c3c(cc(O)c4oc(C(C)(C)O)cc43)oc12`: the EC50 in assay [1] is over 50 µM; in assay [3] it was 10.3 µM.

Regarding `C=CC(C)(C)c1c(O)cc(O)c2c(=O)c3c4c(c(O)cc3oc12)O[C@@H](C(C)(C)O)C4`, the values for the EC50 in assay [1] and in assay [3] were 12.2 µM and over 50 µM, respectively.

Regarding `CC1Oc2cc(O)c3c(=O)c4c5c(c(O)cc4oc3c2C1(C)C)OC(C)(C)C=C5` (stereo not given), the EC50 is 3.5 µM in assay [1] and over 50 µM in assay [3].

As for `C=C(C)C(O)Cc1c(OC)c(O)cc2oc3c4c(cc(O)c3c(=O)c12)OC(CO)C4(C)C` (stereo not given), the EC50 in assay [1] was 28.5 µM; in assay [3] it was over 50 µM.

As to `CC1(C)C=Cc2c(c(O)cc3oc4c5c(cc(O)c4c(=O)c23)OC(CO)C5(C)C)O1` (stereo not given), the EC50 in assay [1] is 8.9 µM; in assay [3], over 50 µM.

Regarding `COc1c(C(C)=O)ccc2c1C=CC(C)(C)O2`, the values for the EC50 in assay [1] and in assay [3] were 22.3 µM and over 50 µM, respectively.

With `C=CC(C)(C)c1c(O)cc(O)c2c(=O)c3c4c(c(O)cc3oc12)OC(C)(C)C=C4`, the EC50 in assay [1] is 33.3 µM; in assay [3] it was over 50 µM.

For `C[C@H]1[C@H](C)CC[C@]2(C)CC[C@]3(C)C(=CC[C@@H]4[C@@]5(C)CC[C@H](O)C(C)(C)[C@@H]5CC[C@]43C)[C@H]12`, the EC50 was 13.3 µM in assay [1] and over 50 µM in assay [3].

Turning to `O=Cc1ccc(O)cc1` [4-HYDROXYBENZALDEHYDE], in assay [2], the EC50 is 30.2 µM.

For `C=C(C)[C@@H]1CC[C@]2(C(=O)O)CC[C@]3(C)[C@H](CC[C@@H]4[C@@]5(C)CC[C@H](O)C(C)(C)[C@@H]5CC[C@]43C)[C@@H]12` [BETULINIC ACID], the EC50 in assay [3] was 4.3 µM.

For the compound `NCCC(=O)N[C@@H](Cc1c[nH]cn1)C(=O)O` [CARNOSINE], the EC50 in assay [1] was found to be 3 µM.

Consider `CC(C)=CC1Oc2cc(O)ccc2-c2oc3cc4c(c(O)c3c(=O)c21)C=CC(C)(C)O4` (stereo not given) [CUDRAFLAVONE A], for which the EC50 in assay [1] is 13.5 µM; in assay [2] it was 15.5 µM; in assay [3], over 50 µM.

Turning to `CC(C)=CCc1c(O)c(O)cc2oc3c4c(cc(O)c3c(=O)c12)OC(C)C4(C)C` (stereo not given) [CUDRATRICUSXANTHONE J], the results for the EC50 in assay [1] and in assay [3] were over 50 µM and 8.1 µM, respectively.

Turning to `C=CC(C)(C)c1c(OC)cc(O)c2c(=O)c3c(CC=C(C)C)c(O)c(O)cc3oc12` [CUDRAXANTHONE D], the values for the EC50 in assay [1] and in assay [3] were 4.8 µM and over 50 µM, respectively.

Take `COc1cc(/C=C/C(=O)CC(=O)/C=C/c2ccc(O)c(OC)c2)ccc1O` [CURCUMIN]: in assay [2], the EC50 came to 6.2 µM.

With `CC(C)=CCc1cc2ccc(=O)oc2cc1O` [DEMETHYLSUBEROSIN], the EC50 in assay [1] is 8.6 µM; in assay [3], 0.2 µM.

`CC1(C)CC[C@]2(C)CC[C@]3(C)[C@H]4CC=C5[C@@H](CC[C@H](O)C5(C)C)[C@]4(C)CC[C@@]3(C)[C@@H]2C1` [GLUTINOL]: the EC50 in assay [2] turned out to be 12.9 µM.

`CC(C)=CCOc1c2ccoc2cc2oc(=O)ccc12` [ISOIMPERATORIN]: the figures for the EC50 in assay [1], in assay [2] and in assay [3] were 3.5 µM, 9.2 µM and over 50 µM, respectively.

In the case of `COC(=O)c1ccc(O)cc1O` [METHYL 2,4-DIHYDROXYBENZOATE], the EC50 in assay [1] is 35.5 µM; in assay [3], over 50 µM.

Turning to `CCCCCCCC/C=C\CCCCCCCC(=O)O` [OLEIC ACID], the EC50 in assay [2] is 9.5 µM.

With `CC(C)=CCOc1c2occc2cc2ccc(=O)oc12` [PENTOSALEN], the EC50 in assay [1] was 8.4 µM; in assay [3], over 50 µM.

Consider `CC1(C)C=Cc2cc3ccc(=O)oc3cc2O1` [XANTHYLETIN], for which, in assay [2], the EC50 stood at 8 µM.
